According to article PMC6641930 (ACS Omega, 2017):
Several values for one entry are separate records, joined by “and”; a condition that tells them apart may be missing. Equal entries are not always repeated. Where two headings read alike, the source gives them in different places.

What was measured:
TTR fibrils [1] = biological target: T1, TTR fibrils (Homo sapiens, UniProt P02766); details: two separate binding events, cited from earlier work
TTR fibrils [2] = biological target: T1, TTR fibrils; test: Titration of TTR fibrils on a fixed probe concentration; type: binding
How it was run: (§1)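 Fibrils (0–20 μM, monomer basis) are titrated onto fixed probe: 1 μM, or 0.5 μM for Aβ1-42 fibrils. Buffers are pH 3.0 for TTR, insulin and lysozyme, and PBS pH 7.5 for Aβ1-42 (10 μM, 37 °C, 24 h quiescent). Samples equilibrate 30 min at room temperature. Excitation 330 nm, emission 350–700 nm. Kd comes from a one-site nonlinear fit with fixed Bmax correcting for unbound probe. SD is from two independent binding series.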

insulin fibrils [3] = biological target: T2, insulin fibrils (Bos taurus, UniProt P01317); test: Titration of insulin fibrils on a fixed probe concentration; type: binding, Bovine
How it was run: as §1

lysozyme fibrils [4] = biological target: T3, lysozyme fibrils (Gallus gallus, UniProt P00698); test: Titration of lysozyme fibrils on a fixed probe concentration; type: binding, chicken
How it was run: as §1

Aβ1-42 fibrils [5] = biological target: T4, Aβ1-42 fibrils (Homo sapiens, UniProt P05067); test: Titration of Aβ1-42 fibrils on a fixed probe concentration; type: binding
How it was run: as §1

TTR fibrils [6] = biological target: T1, TTR fibrils; test: Fluorescence emission of probe bound to TTR fibrils; type: binding; details: 5 μM fibrils + 1 μM probe; pH 3.0; excitation 330 nm
How it was run: (§2)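 Fibrils made from pH 3.0 (TTR: purified WT TTR in 50 mM NaAc/100 mM NaCl; bovine insulin or hen lysozyme: 200 μM in 25 mM HCl pH 1.6 at 65 °C, then dialysed into NaAc/NaCl pH 3.0). 1.0 μM probe from DMSO stock mixed with 5 μM fibrils (monomer basis) in HOAc/NaAc pH 3.0. Excitation 330 nm, emission 350–600 nm. Fold increase taken relative to free probe in buffer.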

insulin fibrils [7] = biological target: T2, insulin fibrils; test: Fluorescence emission of probe bound to insulin fibrils; type: binding, Bovine; details: pH 3.0; for Int: fold increase in fluorescence intensity upon binding to insulin fibrils: 5 μM fibrils (monomer basis) + 1 μM probe, versus free probe; for λem2: emission maxima of probe bound to insulin fibrils: 5 μM fibrils + 1 μM probe, excitation 330 nm
How it was run: as §2

lysozyme fibrils [8] = biological target: T3, lysozyme fibrils; test: Fluorescence emission of probe bound to lysozyme fibrils; type: binding, chicken; details: pH 3.0; for Int: fold increase in fluorescence intensity upon binding to lysozyme fibrils: 5 μM fibrils (monomer basis) + 1 μM probe, versus free probe; for λem2: emission maxima of probe bound to lysozyme fibrils: 5 μM fibrils + 1 μM probe, excitation 330 nm
How it was run: as §2

Aβ1-42 fibrils [9] = biological target: T4, Aβ1-42 fibrils; test: Fluorescence emission of probe bound to Aβ1-42 fibrils; type: binding; details: PBS buffer pH 7.5; for Int: fold increase in fluorescence intensity upon binding to Aβ1-42 fibrils: 5 μM fibrils (monomer basis) + 1 μM probe, versus free probe; for λem2: emission maxima of probe bound to Aβ1-42 fibrils: 5 μM fibrils + 1 μM probe, excitation 330 nm
How it was run: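 Recombinant Aβ1-42 (extra N-terminal Met), solubilised in 6 M GuHCl and gel-filtered into PBS pH 7.5. […] Probe (1.0 μM, from DMSO stock) mixed with 5 μM fibrils or freshly dissolved monomer (monomer basis) in PBS pH 7.5. Emission spectra at 330 nm excitation, identical settings.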

native Aβ1-42 = native Aβ1-42 (Homo sapiens, UniProt P05067); test: Fluorescence emission of probe with freshly dissolved native Aβ1-42; type: binding; details: 5 μM native Aβ1-42 + 1 μM probe; PBS buffer
How it was run: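 Probe (1.0 μM final, from DMSO stock) is read free in buffer or with 5 μM native protein (monomer basis). Buffers are HOAc/NaAc pH 3.0 or PBS pH 7.5. Aβ1-42 is recombinant with an extra N-terminal Met, freshly gel-filtered monomer in PBS pH 7.5. Spectra are recorded at 330 nm excitation, 350–600 nm emission, with identical instrument settings.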

[10] = UV-vis absorption and fluorescence spectra in methanol; type: physicochemical; details: for λmax (em): excitation 330 nm, [probe] = 20 μM; for ε: four concentrations
How it was run: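 Absorption is read in methanol in a 1 cm quartz cuvette at room temperature, at 20 μM and at four concentrations (50–5 μM, or 10–2 μM for one probe) for ε. Fluorescence of 20 μM probe in methanol uses 330 nm excitation, 350–600 nm emission and 1 nm resolution.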

Fluorescence lifetime = type: physicochemical; details: A: degassed methanol, [probe] = 5 μM; for τ1: excitation 337 nm
How it was run: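 TCSPC decays of 5 μM probe in argon-degassed methanol, excited at 337 nm and monitored at each emission maximum at room temperature. Instrument response is determined with a fibril solution. Decays are fitted to a sum of exponentials, with fit quality judged by χ2, residual distribution and residual autocorrelation. Average lifetime is calculated from amplitudes and lifetimes. Lifetime uncertainty is within 10%.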

Aβ1-42 fibrils [11] = biological target: T4, Aβ1-42 fibrils; test: Fluorescence lifetime; details: for α1 (normalized pre-exponential factor) / α2 (normalized pre-exponential factor) / τ2 / λem1 (emission wavelength of decay) / τ1: B: bound to Aβ1-42 fibrils in PBS buffer; for τavg (average fluorescence lifetime): B: bound to Aβ1-42 fibrils in PBS buffer pH 7.5, [probe] = 5 μM; for τavg (average fluorescence lifetime) / λem1 (emission wavelength of decay) / τ1: [fibrils] = 20 μM; for λem1 (emission wavelength of decay) / τ1: [probe] = 5 μM
How it was run: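 Time-correlated single photon counting on 5 μM probe with 20 μM Aβ1-42 fibrils (monomer basis) in PBS pH 7.5 at 25 °C, not degassed. Excitation 337 nm; decay recorded at the bound-probe emission maximum. Instrument response is measured with fibril solution. Multi-exponential fits are judged by χ2 and residuals. Uncertainty is within 10%.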

[12] = read-out: Kd1, TTR fibrils (high-affinity binding site)

T3 sequence (P00698 19-147): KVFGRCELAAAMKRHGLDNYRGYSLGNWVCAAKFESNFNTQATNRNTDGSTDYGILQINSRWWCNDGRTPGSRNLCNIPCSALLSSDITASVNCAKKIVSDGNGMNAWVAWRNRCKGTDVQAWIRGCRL
T2 sequence (P01317 25-54 limits assumed): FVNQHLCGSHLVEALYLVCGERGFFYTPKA
T2 sequence (P01317 85-105 limits assumed): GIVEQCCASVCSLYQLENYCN
T4 sequence (P05067 672-713): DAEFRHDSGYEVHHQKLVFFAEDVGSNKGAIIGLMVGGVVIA
native Aβ1-42, sequence (P05067 672-713): as above

| Kd (TTR fibrils [2]) [µM] | Kd (insulin fibrils [3]) [µM] | Kd (lysozyme fibrils [4]) [µM] | Kd (Aβ1-42 fibrils [5]) [µM] | λem2: emission maxima of probe bound to TTR fibrils (TTR fibrils [6]) [nm] | Int: fold increase in fluorescence intensity upon binding to insulin fibrils (insulin fibrils [7]) [fold] | λem2: emission maxima of probe bound to insulin fibrils (insulin fibrils [7]) [nm] | Int: fold increase in fluorescence intensity upon binding to lysozyme fibrils (lysozyme fibrils [8]) [fold] | λem2: emission maxima of probe bound to lysozyme fibrils (lysozyme fibrils [8]) [nm] | Int: fold increase in fluorescence intensity upon binding to Aβ1-42 fibrils (Aβ1-42 fibrils [9]) [fold] | λem2: emission maxima of probe bound to Aβ1-42 fibrils (Aβ1-42 fibrils [9]) [nm] | Stokes shift [10] [nm] | λmax (abs) [10] [nm] | λmax (em) [10] [nm] | ε [10] | α1 (normalized pre-exponential factor) (Fluorescence lifetime) | λem1 (emission wavelength of decay) (Fluorescence lifetime) [nm] | SMILES | Kd (TTR fibrils [1]; [12]) [µM] | Kd (TTR fibrils [1]; read-out: Kd2, TTR fibrils) [µM] | fluorescence / binding with freshly prepared native Aβ1-42 (native Aβ1-42) | other results |
| --- | --- | --- | --- | --- | --- | --- | --- | --- | --- | --- | --- | --- | --- | --- | --- | --- | --- | --- | --- | --- | --- |
| – | – | – | – | – | – | – | – | – | – | – | – | – | – | – | – | – | Oc1ccc(/C=C/c2cccc3ccccc23)cc1O [Compound 1, (E)-4-(2-(naphthalen-1-yl)vinyl)benzene-1,2-diol] | 0.11 | > 10 | – | – |
| 15.1 ± 0.9 | 8 ± 1.6 | 7 ± 1.6 | 4.3 ± 0.2 | 395 | 7.5 | 382 | 3.8 | 382 | 2.6 | 384 | 61 | 325 | 386 | 25 038 L·M^–1 cm^–1 | 1 | 395 | Oc1ccc(/C=C/c2ccccc2)cc1O [Compound 2, (E)-4-Styrylbenzene-1,2-diol] | – | – | Neither 2, 4, or 5 fluoresced appreciably | τavg (average fluorescence lifetime) (Fluorescence lifetime): <0.05 ns; τ1 (Fluorescence lifetime): < 0.05 ns; α1 (normalized pre-exponential factor) (Aβ1-42 fibrils [11]): 0.86; α2 (normalized pre-exponential factor) (Aβ1-42 fibrils [11]): 0.14; τ2 (Aβ1-42 fibrils [11]): 2.31 ns; τavg (average fluorescence lifetime) (Aβ1-42 fibrils [11]): 1.3 ns and 1.33 ns; λem1 (emission wavelength of decay) (Aβ1-42 fibrils [11]): 410 nm; τ1 (Aβ1-42 fibrils [11]): 0.28 ns |
| 12.3 ± 1 | 4.5 ± 0.4 | 2.9 ± 0.2 | 2.2 ± 0.4 | 395 | 13.7 | 410 | 13.1 | 410 | 6.9 | 408 | 86 | 334 | 420 | 30 170 L·M^–1 cm^–1 | 1 | 415 | Oc1ccc(/C=C/c2ccc3ccccc3c2)cc1O [Compound 3, (E)-4-(2-(naphthalen-2-yl)vinyl)benzene-1,2-diol] | 0.07 | > 10 | showed some binding | τavg (average fluorescence lifetime) (Fluorescence lifetime): 0.52 ns; τ1 (Fluorescence lifetime): 0.52 ns; α1 (normalized pre-exponential factor) (Aβ1-42 fibrils [11]): 0.54; α2 (normalized pre-exponential factor) (Aβ1-42 fibrils [11]): 0.46; τ2 (Aβ1-42 fibrils [11]): 1.65 ns; τavg (average fluorescence lifetime) (Aβ1-42 fibrils [11]): 1.5 ns and 1.45 ns; λem1 (emission wavelength of decay) (Aβ1-42 fibrils [11]): 420 nm; τ1 (Aβ1-42 fibrils [11]): 0.23 ns |
